# Measurements from different studies.
# Compare with care: the assays were run in different laboratories.
# Target: MAP kinase-activated protein kinase 5 (MAPKAPK5, Homo sapiens, UniProt Q8IW41)
# Sequence (Q8IW41 1-473, as in one of the studies): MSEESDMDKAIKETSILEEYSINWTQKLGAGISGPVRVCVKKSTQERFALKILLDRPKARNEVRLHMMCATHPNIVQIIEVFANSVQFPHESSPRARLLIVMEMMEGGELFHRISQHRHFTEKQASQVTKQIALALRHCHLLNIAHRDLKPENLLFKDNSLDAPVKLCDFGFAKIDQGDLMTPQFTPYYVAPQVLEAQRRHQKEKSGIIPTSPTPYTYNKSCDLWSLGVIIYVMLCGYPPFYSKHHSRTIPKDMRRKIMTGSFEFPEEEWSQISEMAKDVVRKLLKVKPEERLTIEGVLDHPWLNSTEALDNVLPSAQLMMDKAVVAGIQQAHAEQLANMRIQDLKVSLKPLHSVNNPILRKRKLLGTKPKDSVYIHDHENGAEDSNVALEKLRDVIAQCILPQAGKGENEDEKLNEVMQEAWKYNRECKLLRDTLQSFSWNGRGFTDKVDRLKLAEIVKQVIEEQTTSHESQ
SMILES,read-out,technique,tested at,remaining binding [%]
C[C@@H](c1ccc(-n2cnc3c(N)ncnc32)cc1)N1CCc2nn(C)c(Cc3ccccc3)c2C1=O,binding,competition with immobilised ligand,0.1 µM,76
O=C(c1ccc(Nc2nccc(-c3cc4ccccc4s3)n2)cc1)N1CCC(N2CCCC2)CC1,binding,competition with immobilised ligand,1 µM,96
Cc1cnn2ncc(-c3ccnc(N(C)C)n3)c2c1,binding,,1 µM,77
O=C(Nc1ccc(Oc2ccc(F)cc2)cc1)N1CCc2ncccc2[C@H]1c1ccc(F)cc1,cell-free assay,competition with immobilised ligand,1 µM,75
CN(CCCC(F)(F)F)c1nccc(-c2cnn3ncccc23)n1,binding,,1 µM,100
CC(=O)Nc1c(C(C)=O)c(=O)n(C)c2nc(-c3ccc(Cl)cc3Cl)c(-c3ccc(Cl)cc3)cc12,cell-free assay,competition with immobilised ligand,1 µM,100
C=CC(=O)N1CCC(C(=O)NCC(=O)N2CCN(c3nc(-c4cnc(N)nc4C(F)F)nc(N4CCOCC4)n3)CC2)CC1,binding,competition with immobilised ligand,1 µM,92
Nc1ncc2c(n1)-c1c([nH]c3ccc(C#CC4CC4)cc13)CCCC2,binding,competition with immobilised ligand,1 µM,97
N[C@@H]1CCN(c2nccc(-c3cnn4ncccc34)n2)C1,binding,,1 µM,100
C[C@H](c1cccc(C#N)c1)n1cc(Cl)cc(C(N)=O)c1=N,cell-free assay,competition with immobilised ligand,1 µM,84
C[C@H]1CCN(c2nccc(-c3cnn4ncccc34)n2)C1,binding,,1 µM,69
O=C(NCCCN1CCOCC1)c1ccc(Nc2ncc(Cl)c(-c3ccc(Cl)s3)n2)cc1,binding,competition with immobilised ligand,1 µM,100
CCS(=O)(=O)c1cc2cc(C[C@](O)(CC(C)(C)c3ccc(F)cc3C(N)=O)C(F)(F)F)[nH]c2cn1,cell-free assay,competition with immobilised ligand,1 µM,93
CNC(=O)[C@@H]1CC[C@@H](n2c(-c3ccc4cnccc4c3)nc3ccc(C(=O)NCc4cccc(C(N)=O)c4)cc32)C1,binding,competition with immobilised ligand,1 µM,100
c1cnn2ncc(-c3ccnc(N4CCC45COC5)n3)c2c1,binding,,1 µM,74
COc1cnc(Nc2cccc(S(N)(=O)=O)c2)nc1N1CCN(c2ccccc2)C(=O)C1,binding,competition with immobilised ligand,1 µM,100
CS(=O)(=O)c1cc(C2(NC(=O)c3cncc4c3cnn4-c3ccc(F)cc3)CC2)ccn1,cell-free assay,competition with immobilised ligand,1 µM,87
O=C(NCC1CCOCC1)c1n[nH]cc1NC(=O)c1c(F)cccc1F,binding,competition with immobilised ligand,1 µM,72
O=C(NCCCN1CCOCC1)c1ccc(Nc2nccc(-c3cc4ccccc4s3)n2)cc1,binding,competition with immobilised ligand,1 µM,82
